Measured values published in ChEMBL document CHEMBL2424622, “Development of amino-pyrimidine inhibitors of c-Jun N-terminal kinase (JNK): kinase profiling guided optimization of a 1,2,3-benzotriazole lead” (Bioorg Med Chem Lett, 2013).

Tests used:
[1] = target: T1, Cytoplasmic tyrosine-protein kinase BMX (Homo sapiens) (UniProt P51813); experiment: Competitive binding affinity to BMX (unknown origin) at 10 uM in presence of ATP relative to control
T1 sequence (whole entry): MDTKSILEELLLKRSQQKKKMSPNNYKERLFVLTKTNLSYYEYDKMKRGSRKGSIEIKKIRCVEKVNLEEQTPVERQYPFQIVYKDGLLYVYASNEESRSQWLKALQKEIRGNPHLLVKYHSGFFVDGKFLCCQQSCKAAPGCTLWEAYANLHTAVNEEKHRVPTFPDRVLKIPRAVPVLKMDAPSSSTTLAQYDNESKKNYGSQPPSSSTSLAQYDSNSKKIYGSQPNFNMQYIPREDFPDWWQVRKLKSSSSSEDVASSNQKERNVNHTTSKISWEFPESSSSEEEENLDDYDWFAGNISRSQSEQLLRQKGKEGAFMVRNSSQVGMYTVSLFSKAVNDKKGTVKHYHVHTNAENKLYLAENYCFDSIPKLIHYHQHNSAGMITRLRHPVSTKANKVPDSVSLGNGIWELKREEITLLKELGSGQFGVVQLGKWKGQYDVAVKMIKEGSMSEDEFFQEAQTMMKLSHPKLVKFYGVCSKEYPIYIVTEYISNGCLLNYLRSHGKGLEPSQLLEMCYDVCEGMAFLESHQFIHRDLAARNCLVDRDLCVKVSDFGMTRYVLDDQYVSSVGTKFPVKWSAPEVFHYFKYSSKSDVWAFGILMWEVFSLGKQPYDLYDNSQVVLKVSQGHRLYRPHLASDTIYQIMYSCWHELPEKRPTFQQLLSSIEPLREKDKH

[2] = target: Ribosomal protein S6 kinase alpha-3 (Homo sapiens) (UniProt P51812); experiment: Competitive binding affinity to RPS6KA3 domain 1 (unknown origin) at 10 uM in presence of ATP relative to control
Sequence of Ribosomal protein S6 kinase alpha-3 (Homo sapiens) (P51812 whole entry, the tested form may be a part): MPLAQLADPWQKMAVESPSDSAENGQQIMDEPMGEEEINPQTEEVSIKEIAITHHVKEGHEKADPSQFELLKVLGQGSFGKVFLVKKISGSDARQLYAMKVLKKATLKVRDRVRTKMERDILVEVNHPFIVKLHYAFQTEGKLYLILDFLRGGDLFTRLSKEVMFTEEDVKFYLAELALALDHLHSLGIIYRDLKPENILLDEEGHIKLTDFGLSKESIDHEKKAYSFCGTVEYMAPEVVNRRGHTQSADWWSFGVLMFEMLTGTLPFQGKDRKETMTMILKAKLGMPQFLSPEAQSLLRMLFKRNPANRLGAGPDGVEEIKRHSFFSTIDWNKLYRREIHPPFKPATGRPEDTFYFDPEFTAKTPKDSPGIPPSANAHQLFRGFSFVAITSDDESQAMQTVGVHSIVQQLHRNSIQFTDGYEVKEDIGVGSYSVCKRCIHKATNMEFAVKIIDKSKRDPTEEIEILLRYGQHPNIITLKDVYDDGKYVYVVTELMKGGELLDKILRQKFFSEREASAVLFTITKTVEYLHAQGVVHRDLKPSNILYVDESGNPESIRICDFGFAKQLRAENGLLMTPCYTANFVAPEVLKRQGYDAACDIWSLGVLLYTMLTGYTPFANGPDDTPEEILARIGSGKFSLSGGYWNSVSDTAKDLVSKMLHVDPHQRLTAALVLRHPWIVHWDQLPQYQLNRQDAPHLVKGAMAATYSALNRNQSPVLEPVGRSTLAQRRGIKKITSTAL
Outline: (§1)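 In vitro ATP-site competition binding assay across a diverse panel of 128 kinases, with compound tested at a single concentration. Kinase selectivity scores (S15) were calculated from the panel profiles.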

[3] = target: T2, Ephrin type-B receptor 1 (Homo sapiens) (UniProt P54762); experiment: Competitive binding affinity to EPHB1 (unknown origin) at 10 uM in presence of ATP relative to control
T2 sequence (whole entry): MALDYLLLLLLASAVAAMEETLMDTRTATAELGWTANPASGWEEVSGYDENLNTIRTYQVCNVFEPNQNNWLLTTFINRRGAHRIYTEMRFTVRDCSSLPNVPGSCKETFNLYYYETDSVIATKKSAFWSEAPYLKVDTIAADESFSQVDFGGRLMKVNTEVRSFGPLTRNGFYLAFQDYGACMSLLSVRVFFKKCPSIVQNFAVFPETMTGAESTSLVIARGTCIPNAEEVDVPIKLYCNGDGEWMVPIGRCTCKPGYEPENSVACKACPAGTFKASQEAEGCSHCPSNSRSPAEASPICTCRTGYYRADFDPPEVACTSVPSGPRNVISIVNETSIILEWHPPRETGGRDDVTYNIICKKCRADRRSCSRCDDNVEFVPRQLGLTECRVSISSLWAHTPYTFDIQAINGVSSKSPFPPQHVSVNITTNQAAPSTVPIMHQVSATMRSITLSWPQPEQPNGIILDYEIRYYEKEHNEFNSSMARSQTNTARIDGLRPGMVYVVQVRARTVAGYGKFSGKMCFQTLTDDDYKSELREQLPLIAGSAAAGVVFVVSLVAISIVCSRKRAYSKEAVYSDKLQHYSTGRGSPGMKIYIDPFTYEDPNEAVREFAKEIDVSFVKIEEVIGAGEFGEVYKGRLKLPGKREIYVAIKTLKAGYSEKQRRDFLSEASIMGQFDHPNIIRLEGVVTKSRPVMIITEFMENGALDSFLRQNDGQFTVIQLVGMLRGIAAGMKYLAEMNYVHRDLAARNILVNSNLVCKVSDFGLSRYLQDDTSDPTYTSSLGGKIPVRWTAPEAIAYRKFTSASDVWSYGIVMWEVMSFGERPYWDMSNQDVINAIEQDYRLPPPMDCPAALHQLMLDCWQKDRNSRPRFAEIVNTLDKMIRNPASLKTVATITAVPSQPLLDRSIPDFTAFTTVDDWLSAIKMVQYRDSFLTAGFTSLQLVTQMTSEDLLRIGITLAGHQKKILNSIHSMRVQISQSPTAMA
Outline: (§2)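 In vitro ATP-site competition binding assay, part of profiling against a diverse panel of 128 kinases. Each compound was tested at a single concentration of 10 µM. Kinome selectivity was summarized as S15 selectivity scores.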

[4] = target: T3, Tyrosine-protein kinase TXK (Homo sapiens) (UniProt P42681); experiment: Competitive binding affinity to TXK (unknown origin) at 10 uM in presence of ATP relative to control; outline: as §1
T3 sequence (whole entry): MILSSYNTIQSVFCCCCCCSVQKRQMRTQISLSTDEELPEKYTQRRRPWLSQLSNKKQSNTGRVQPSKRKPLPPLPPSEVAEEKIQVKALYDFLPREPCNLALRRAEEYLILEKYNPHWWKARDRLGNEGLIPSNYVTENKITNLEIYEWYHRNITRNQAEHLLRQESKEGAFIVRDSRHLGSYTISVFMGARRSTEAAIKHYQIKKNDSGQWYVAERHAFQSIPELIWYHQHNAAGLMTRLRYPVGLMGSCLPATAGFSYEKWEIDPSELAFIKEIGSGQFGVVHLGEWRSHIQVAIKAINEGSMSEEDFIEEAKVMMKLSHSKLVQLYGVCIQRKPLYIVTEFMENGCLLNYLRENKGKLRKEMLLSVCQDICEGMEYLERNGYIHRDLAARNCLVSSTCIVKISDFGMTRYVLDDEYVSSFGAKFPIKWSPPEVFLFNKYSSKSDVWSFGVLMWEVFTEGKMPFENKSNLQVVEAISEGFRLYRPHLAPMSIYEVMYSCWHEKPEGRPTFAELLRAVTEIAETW

[5] = target: MAP kinase-interacting serine/threonine-protein kinase 2 (Homo sapiens) (UniProt Q9HBH9); experiment: Competitive binding affinity to MKNK2 (unknown origin) at 10 uM in presence of ATP relative to control; outline: as §1
Sequence of MAP kinase-interacting serine/threonine-protein kinase 2 (Homo sapiens) (Q9HBH9 whole entry, looked up, the tested form may be a part): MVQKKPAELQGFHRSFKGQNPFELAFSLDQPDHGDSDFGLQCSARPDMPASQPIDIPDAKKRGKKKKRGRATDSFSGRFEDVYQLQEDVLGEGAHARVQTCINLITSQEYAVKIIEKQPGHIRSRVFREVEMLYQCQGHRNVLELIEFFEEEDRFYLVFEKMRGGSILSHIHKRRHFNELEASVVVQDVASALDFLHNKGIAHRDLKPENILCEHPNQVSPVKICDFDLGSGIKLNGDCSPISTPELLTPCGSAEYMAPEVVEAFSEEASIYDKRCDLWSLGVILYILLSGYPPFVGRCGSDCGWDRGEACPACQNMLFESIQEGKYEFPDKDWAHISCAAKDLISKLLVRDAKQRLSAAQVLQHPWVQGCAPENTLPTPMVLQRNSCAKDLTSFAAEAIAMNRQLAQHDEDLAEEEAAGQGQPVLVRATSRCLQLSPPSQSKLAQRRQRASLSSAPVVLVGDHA

LIM domain kinase 1 = LIM domain kinase 1 (Homo sapiens, UniProt P53667); experiment: Competitive binding affinity to LIMK1 (unknown origin) at 10 uM in presence of ATP relative to control; outline: as §2
Sequence of LIM domain kinase 1 (P53667 whole entry, looked up, the tested form may be a part): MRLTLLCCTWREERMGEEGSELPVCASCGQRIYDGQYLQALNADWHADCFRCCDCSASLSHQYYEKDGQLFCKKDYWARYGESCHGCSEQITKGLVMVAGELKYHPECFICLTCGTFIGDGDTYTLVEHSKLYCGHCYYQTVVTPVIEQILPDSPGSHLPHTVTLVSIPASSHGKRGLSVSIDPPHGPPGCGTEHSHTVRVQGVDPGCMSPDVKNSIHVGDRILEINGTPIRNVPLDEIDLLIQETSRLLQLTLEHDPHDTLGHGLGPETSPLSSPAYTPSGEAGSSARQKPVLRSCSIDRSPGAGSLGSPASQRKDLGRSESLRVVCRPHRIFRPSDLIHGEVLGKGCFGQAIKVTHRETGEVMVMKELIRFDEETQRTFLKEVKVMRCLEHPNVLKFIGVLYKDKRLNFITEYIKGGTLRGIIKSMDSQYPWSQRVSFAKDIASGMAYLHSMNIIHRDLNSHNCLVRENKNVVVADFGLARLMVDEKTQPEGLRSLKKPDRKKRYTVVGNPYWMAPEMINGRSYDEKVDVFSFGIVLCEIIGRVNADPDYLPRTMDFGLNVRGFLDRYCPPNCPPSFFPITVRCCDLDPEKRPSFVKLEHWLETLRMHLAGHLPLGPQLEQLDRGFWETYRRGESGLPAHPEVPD

[6] = target: Leukocyte tyrosine kinase receptor (Homo sapiens) (UniProt P29376); experiment: Competitive binding affinity to LTK (unknown origin) at 10 uM in presence of ATP relative to control; outline: as §2
Sequence of Leukocyte tyrosine kinase receptor (Homo sapiens) (P29376 whole entry): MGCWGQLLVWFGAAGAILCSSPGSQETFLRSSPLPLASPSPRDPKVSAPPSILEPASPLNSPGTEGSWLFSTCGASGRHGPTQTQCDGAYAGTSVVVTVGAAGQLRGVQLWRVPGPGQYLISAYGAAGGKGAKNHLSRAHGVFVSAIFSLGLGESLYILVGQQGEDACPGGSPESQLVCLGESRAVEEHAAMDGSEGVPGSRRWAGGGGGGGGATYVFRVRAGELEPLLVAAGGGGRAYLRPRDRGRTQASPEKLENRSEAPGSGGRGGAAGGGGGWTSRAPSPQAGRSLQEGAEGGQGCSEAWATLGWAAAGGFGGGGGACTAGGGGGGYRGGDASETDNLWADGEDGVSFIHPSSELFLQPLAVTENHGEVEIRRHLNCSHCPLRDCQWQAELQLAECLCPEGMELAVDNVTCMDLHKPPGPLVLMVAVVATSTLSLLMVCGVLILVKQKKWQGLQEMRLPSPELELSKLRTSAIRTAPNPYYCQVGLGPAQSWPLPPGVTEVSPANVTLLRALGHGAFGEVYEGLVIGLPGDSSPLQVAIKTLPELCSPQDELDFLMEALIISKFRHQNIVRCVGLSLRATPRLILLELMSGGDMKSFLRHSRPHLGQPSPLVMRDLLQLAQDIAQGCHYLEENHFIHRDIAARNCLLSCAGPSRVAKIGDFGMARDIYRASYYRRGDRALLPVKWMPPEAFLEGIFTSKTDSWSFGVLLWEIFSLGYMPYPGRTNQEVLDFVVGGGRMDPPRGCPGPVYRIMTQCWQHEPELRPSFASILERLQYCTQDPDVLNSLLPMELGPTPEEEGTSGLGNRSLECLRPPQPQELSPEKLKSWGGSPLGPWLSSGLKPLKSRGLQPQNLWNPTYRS

[7] = target: Mitogen-activated protein kinase kinase kinase kinase 5 (Homo sapiens) (UniProt Q9Y4K4); experiment: Competitive binding affinity to MAP4K5 (unknown origin) at 10 uM in presence of ATP relative to control; outline: as §2
Sequence of Mitogen-activated protein kinase kinase kinase kinase 5 (Homo sapiens) (Q9Y4K4 whole entry, looked up): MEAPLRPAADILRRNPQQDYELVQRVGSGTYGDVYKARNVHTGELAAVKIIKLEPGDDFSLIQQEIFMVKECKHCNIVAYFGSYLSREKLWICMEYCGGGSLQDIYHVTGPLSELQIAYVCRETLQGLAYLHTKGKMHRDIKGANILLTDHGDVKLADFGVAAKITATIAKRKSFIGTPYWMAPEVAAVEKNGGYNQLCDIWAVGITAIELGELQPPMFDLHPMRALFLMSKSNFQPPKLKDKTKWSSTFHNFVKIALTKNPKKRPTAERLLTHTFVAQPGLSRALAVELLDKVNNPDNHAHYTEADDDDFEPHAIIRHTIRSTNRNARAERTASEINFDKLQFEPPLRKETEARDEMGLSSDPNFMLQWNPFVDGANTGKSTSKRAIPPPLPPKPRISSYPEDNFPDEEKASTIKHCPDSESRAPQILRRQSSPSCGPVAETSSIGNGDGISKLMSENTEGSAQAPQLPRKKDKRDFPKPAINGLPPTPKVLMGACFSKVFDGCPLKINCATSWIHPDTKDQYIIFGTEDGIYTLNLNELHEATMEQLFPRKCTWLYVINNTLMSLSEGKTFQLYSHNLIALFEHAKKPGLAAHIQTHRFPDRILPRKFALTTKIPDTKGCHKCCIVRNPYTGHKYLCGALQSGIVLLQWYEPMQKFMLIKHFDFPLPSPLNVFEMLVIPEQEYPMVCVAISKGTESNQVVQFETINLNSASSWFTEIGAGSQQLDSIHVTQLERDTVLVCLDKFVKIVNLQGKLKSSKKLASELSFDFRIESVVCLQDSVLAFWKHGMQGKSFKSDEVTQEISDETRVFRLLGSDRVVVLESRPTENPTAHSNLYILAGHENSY

[8] = target: Calcium/calmodulin-dependent protein kinase type 1 (Homo sapiens, UniProt Q14012); experiment: Competitive binding affinity to CAMK1 (unknown origin) at 10 uM in presence of ATP relative to control
Sequence of Calcium/calmodulin-dependent protein kinase type 1 (Q14012 whole entry, looked up): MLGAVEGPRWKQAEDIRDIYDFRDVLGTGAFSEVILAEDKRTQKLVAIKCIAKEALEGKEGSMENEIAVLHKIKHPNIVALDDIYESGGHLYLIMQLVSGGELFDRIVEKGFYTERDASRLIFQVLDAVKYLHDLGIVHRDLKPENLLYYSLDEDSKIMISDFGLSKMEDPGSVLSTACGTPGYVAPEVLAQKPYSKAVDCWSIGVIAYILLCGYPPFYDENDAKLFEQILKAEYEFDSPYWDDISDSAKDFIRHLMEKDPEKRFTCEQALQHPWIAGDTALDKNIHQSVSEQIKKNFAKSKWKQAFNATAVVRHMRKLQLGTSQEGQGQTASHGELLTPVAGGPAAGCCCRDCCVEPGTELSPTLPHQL

[9] = target: Dual specificity protein kinase CLK4 (Homo sapiens) (UniProt Q9HAZ1); experiment: Competitive binding affinity to CLK4 (unknown origin) at 10 uM in presence of ATP relative to control
Sequence of Dual specificity protein kinase CLK4 (Homo sapiens) (Q9HAZ1 whole entry, looked up): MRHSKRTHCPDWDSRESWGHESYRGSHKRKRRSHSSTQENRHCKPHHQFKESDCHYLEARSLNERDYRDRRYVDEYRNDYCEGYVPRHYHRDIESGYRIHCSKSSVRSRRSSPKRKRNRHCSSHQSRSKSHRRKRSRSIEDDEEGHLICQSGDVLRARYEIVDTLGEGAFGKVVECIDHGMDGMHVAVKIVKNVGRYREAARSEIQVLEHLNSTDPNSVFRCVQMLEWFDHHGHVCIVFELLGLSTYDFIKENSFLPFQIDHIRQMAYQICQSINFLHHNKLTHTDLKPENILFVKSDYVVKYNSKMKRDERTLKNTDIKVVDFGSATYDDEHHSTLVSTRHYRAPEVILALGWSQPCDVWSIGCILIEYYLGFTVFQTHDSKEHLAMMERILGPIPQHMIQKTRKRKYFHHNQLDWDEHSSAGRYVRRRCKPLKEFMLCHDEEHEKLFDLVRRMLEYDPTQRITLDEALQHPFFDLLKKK

Compound	inhibition [1] [%]	inhibition [2] [%]	inhibition [3] [%]	inhibition [4] [%]	inhibition [5] [%]	inhibition (LIM domain kinase 1) [%]	inhibition [6] [%]	inhibition [7] [%]	inhibition [8] [%]	inhibition [9] [%]
O[C@H]1CC[C@H](Nc2nccc(-n3nnc4ccccc43)n2)CC1	< 50	77	< 50	< 50	86	87	< 50	< 50	< 50	98
N[C@H]1CC[C@H](Nc2nccc(-n3nnc4ccccc43)n2)CC1	< 50	84	73	< 50	100	< 50	< 50	< 50	89	100
O=C([C@H]1CC[C@H](Nc2nccc(-n3nnc4ccccc43)n2)CC1)N1CCOCC1	< 50	90	< 50	< 50	97	78	< 50	< 50	< 50	94
CS(=O)(=O)CCCOc1cccc2c1ccn2-c1ccnc(N[C@H]2CC[C@H](C(=O)N3CCC(O)CC3)CC2)n1						> 85			> 85	
O[C@H]1CC[C@H](Nc2nccc(-n3ncc4ccccc43)n2)CC1	< 50	< 50	< 50	< 50	75	88	< 50	< 50	76	99
O[C@H]1CC[C@H](Nc2nccc(-c3n[nH]c4ccccc34)n2)CC1	< 50	97	< 50	< 50	87	96	100	99	98	100
O[C@H]1CC[C@H](Nc2nccc(-n3ccc4ccccc43)n2)CC1	< 50	< 50	< 50	< 50	< 50	77	< 50	< 50	73	95
